Laboratory results from ChEMBL document CHEMBL4811275, “Iodinated 1,2-diacylhydrazines, benzohydrazide-hydrazones and their analogues as dual antimicrobial and cytotoxic agents” (Bioorg Med Chem, 2021).
In brackets after ≈: the same amount, converted by molar mass.

What was measured:
[1] = system: Staphylococcus aureus; experiment: Antibacterial activity against Staphylococcus aureus ATCC 29213 assessed as reduction in bacterial growth incubated for 24 hrs by broth microdilution method; format: functional
Summary of the method: (§1)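 Cation-adjusted Mueller-Hinton broth microdilution per EUCAST, modified; compounds from DMSO stocks, final DMSO ≤1% v/v; scale starting from 0.49 µM. Static incubation at 35 ± 2 °C, dark, humidified, read at 24 and 48 h. MIC = lowest concentration with no visible growth by eye; duplicates, parallel readings within one dilution step; growth and medium/DMSO controls included.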

[2] = system: Staphylococcus aureus; experiment: Antibacterial activity against Staphylococcus aureus ATCC 29213 assessed as reduction in bacterial growth incubated for 48 hrs by broth microdilution method; format: functional; summary of the method: as §1
[3] = system: Staphylococcus aureus; experiment: Antibacterial activity against methicillin-resistant Staphylococcus aureus ATCC 43300 assessed as reduction in bacterial growth incubated for 24 hrs by broth microdilution method; format: functional
Summary of the method: (§2)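 EUCAST-based broth microdilution in cation-adjusted Mueller-Hinton broth. DMSO stocks, final DMSO ≤1% v/v, concentration scale starting from 0.49 µM. Static incubation at 35 ± 2 °C, dark and humidified. Run in duplicate, accepted only if parallel MICs differ by at most one dilution step. MIC is the lowest concentration with no visible growth by naked eye.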

[4] = system: Staphylococcus aureus; experiment: Antibacterial activity against methicillin-resistant Staphylococcus aureus ATCC 43300 assessed as reduction in bacterial growth incubated for 48 hrs by broth microdilution method; format: functional; summary of the method: as §2
[5] = system: Staphylococcus epidermidis; experiment: Antibacterial activity against Staphylococcus epidermidis ATCC 12228 assessed as reduction in bacterial growth incubated for 24 hrs by broth microdilution method; format: functional; summary of the method: as §1
[6] = system: Staphylococcus epidermidis; experiment: Antibacterial activity against Staphylococcus epidermidis ATCC 12228 assessed as reduction in bacterial growth incubated for 48 hrs by broth microdilution method; format: functional; summary of the method: as §1
[7] = system: Enterococcus faecalis; experiment: Antibacterial activity against Enterococcus faecalis ATCC 29212 assessed as reduction in bacterial growth incubated for 24 hrs by broth microdilution method; format: functional; summary of the method: as §1
[8] = system: Enterococcus faecalis; experiment: Antibacterial activity against Enterococcus faecalis ATCC 29212 assessed as reduction in bacterial growth incubated for 48 hrs by broth microdilution method; format: functional; summary of the method: as §1
[9] = system: Escherichia coli; experiment: Antibacterial activity against Escherichia coli ATCC 25922 assessed as reduction in bacterial growth incubated for 24 hrs by broth microdilution method; format: functional; summary of the method: as §1
[10] = system: Escherichia coli; experiment: Antibacterial activity against Escherichia coli ATCC 25922 assessed as reduction in bacterial growth incubated for 48 hrs by broth microdilution method; format: functional; summary of the method: as §1
[11] = system: Candida albicans; experiment: Antifungal activity against Candida albicans ATCC 24443 assessed as reduction in fungal growth incubated for 24 hrs by broth microdilution method; format: functional
Summary of the method: (§3)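 Broth microdilution per EUCAST (yeasts and moulds), modified: twofold dilutions from DMSO (final ≤1% v/v) in RPMI-1640 with L-glutamine, 2% glucose, MOPS-buffered pH 7.0; scale from 0.49 µM. Static, dark, humidified, 35 ± 2 °C for 24 and 48 h (Trichophyton interdigitale 72 and 120 h). MIC = complete visible inhibition by eye; duplicates within one dilution step.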

[12] = system: Candida albicans; experiment: Antifungal activity against Candida albicans ATCC 24443 assessed as reduction in fungal growth incubated for 48 hrs by broth microdilution method; format: functional; summary of the method: as §3
[13] = system: Pichia kudriavzevii; experiment: Antifungal activity against Candida krusei ATCC 6258 assessed as reduction in fungal growth incubated for 24 hrs by broth microdilution method; format: functional; summary of the method: as §3
[14] = system: Pichia kudriavzevii; experiment: Antifungal activity against Candida krusei ATCC 6258 assessed as reduction in fungal growth incubated for 48 hrs by broth microdilution method; format: functional; summary of the method: as §3
[15] = system: Candida parapsilosis; experiment: Antifungal activity against Candida parapsilosis ATCC 22019 assessed as reduction in fungal growth incubated for 24 hrs by broth microdilution method; format: functional; settings: Lodderomyces parapsilosis; summary of the method: as §3
[16] = system: Candida parapsilosis; experiment: Antifungal activity against Candida parapsilosis ATCC 22019 assessed as reduction in fungal growth incubated for 48 hrs by broth microdilution method; format: functional; settings: Lodderomyces parapsilosis; summary of the method: as §3
[17] = system: Lichtheimia corymbifera; experiment: Antifungal activity against Lichtheimia corymbifera CCM 8077 assessed as reduction in fungal growth incubated for 24 hrs by broth microdilution method; format: functional; summary of the method: as §3
[18] = system: Lichtheimia corymbifera; experiment: Antifungal activity against Lichtheimia corymbifera CCM 8077 assessed as reduction in fungal growth incubated for 48 hrs by broth microdilution method; format: functional; summary of the method: as §3
[19] = system: Trichophyton interdigitale; experiment: Antifungal activity against Trichophyton interdigitale ATCC 9533 assessed as reduction in fungal growth incubated for 72 hrs by broth microdilution method; format: functional; summary of the method: as §3
[20] = system: Trichophyton interdigitale; experiment: Antifungal activity against Trichophyton interdigitale ATCC 9533 assessed as reduction in fungal growth incubated for 120 hrs by broth microdilution method; format: functional; summary of the method: as §3
[21] = system: HepG2; experiment: Cytotoxicity against human HepG2 cells assessed as reduction in cell viability incubated for 24 hrs by cell-titer 96 aqueous one solution cell proliferation assay; format: functional, cell-based; settings: HepG2, 24 h
[22] = system: HK-2; experiment: Cytotoxicity against human HK-2 cells assessed as reduction in cell viability incubated for 24 hrs by cell-titer 96 aqueous one solution cell proliferation assay; format: cell-based; settings: HK-2, 24 h

Row | Compound | MIC [1] [µM] | MIC [2] [µM] | MIC [3] [µM] | MIC [4] [µM] | MIC [5] [µM] | MIC [6] [µM] | MIC [7] [µM] | MIC [8] [µM] | MIC [9] [µM] | MIC [10] [µM] | IC50 [21] [µM] | further results
1 | Oc1c(I)cc(I)cc1CNNC(O)c1ccc(F)cc1 (stereo not given) | 15.6 (≈ 8.03 µg/mL) | 15.6 (≈ 8.03 µg/mL) | 31.2 (≈ 16.1 µg/mL) | 62.5 (≈ 32.1 µg/mL) | 7.81 (≈ 4.01 µg/mL) | 7.81 (≈ 4.01 µg/mL) | 15.6 (≈ 8.03 µg/mL) | 15.6 (≈ 8.03 µg/mL) | > 500 | > 500 | 41.9 | MIC [11]: > 500 µM; MIC [12]: > 500 µM; MIC [13]: > 500 µM; MIC [14]: > 500 µM; MIC [15]: > 500 µM; MIC [16]: > 500 µM; MIC [17]: > 500 µM; MIC [18]: > 500 µM; MIC [19]: 62.5 µM (≈ 32.1 µg/mL); MIC [20]: 62.5 µM (≈ 32.1 µg/mL)
2 | O=C(NNC(=O)c1cc(I)cc(I)c1O)c1ccc(I)cc1 | 250 (≈ 158 µg/mL) | 250 (≈ 158 µg/mL) | 125 (≈ 79.2 µg/mL) | 250 (≈ 158 µg/mL) | 62.5 (≈ 39.6 µg/mL) | 125 (≈ 79.2 µg/mL) | 125 (≈ 79.2 µg/mL) | 250 (≈ 158 µg/mL) | > 250 | > 250 | 25.1 | IC50 [22]: > 100 µM
3 | O=C(N/N=C/c1cc(I)cc(I)c1O)c1ccc(Br)cc1 | 62.5 (≈ 35.7 µg/mL) | 62.5 (≈ 35.7 µg/mL) | 62.5 (≈ 35.7 µg/mL) | 125 (≈ 71.4 µg/mL) | 62.5 (≈ 35.7 µg/mL) | 125 (≈ 71.4 µg/mL) | 250 (≈ 143 µg/mL) | 250 (≈ 143 µg/mL) | > 250 | > 250 | 22.3 | 
4 | O=C(N/N=C/c1cc(I)cc(I)c1O)c1ccc(I)cc1 | > 125 | > 125 | > 125 | > 125 | > 125 | > 125 | > 125 | > 125 | > 125 | > 125 | 31.8 | 
5 | Cc1ccc(C(=O)N/N=C/c2cc(I)cc(I)c2O)cc1 | > 500 | > 500 | > 500 | > 500 | > 500 | > 500 | > 500 | > 500 | > 500 | > 500 | > 25 | 
6 | O=C(NNCc1cc(I)cc(I)c1O)c1ccc(F)cc1 | 62.5 (≈ 32 µg/mL) | 125 (≈ 64 µg/mL) | 62.5 (≈ 32 µg/mL) | 125 (≈ 64 µg/mL) | 62.5 (≈ 32 µg/mL) | 62.5 (≈ 32 µg/mL) | 31.2 (≈ 16 µg/mL) | 62.5 (≈ 32 µg/mL) | > 500 | > 500 | 52.2 | MIC [11]: 125 µM (≈ 64 µg/mL); MIC [12]: > 125 µM; MIC [13]: > 125 µM; MIC [14]: > 125 µM; MIC [15]: > 125 µM; MIC [16]: > 125 µM; MIC [17]: 15.6 µM (≈ 8 µg/mL); MIC [18]: 31.2 µM (≈ 16 µg/mL); MIC [19]: 15.6 µM (≈ 8 µg/mL); MIC [20]: 31.2 µM (≈ 16 µg/mL)
7 | Cc1ccc(C(=O)NNC(=O)c2cc(I)cc(I)c2O)cc1 | 125 (≈ 65.3 µg/mL) | > 125 | > 125 | > 125 | 125 (≈ 65.3 µg/mL) | > 125 | > 125 | > 125 | > 125 | > 125 | 86.4 | 
8 | Cc1ccc(C(=O)N/N=C/c2cc(I)c(O)c(I)c2)cc1 | 250 (≈ 127 µg/mL) | 500 (≈ 253 µg/mL) | > 500 | > 500 | > 500 | > 500 | > 500 | > 500 | > 500 | > 500 | > 100 | 
9 | COc1ccc(C(=O)N/N=C/c2cc(I)c(O)c(I)c2)cc1 | 500 (≈ 261 µg/mL) | 500 (≈ 261 µg/mL) | > 500 | > 500 | > 500 | > 500 | > 500 | > 500 | > 500 | > 500 | > 100 | 
10 | O=C(N/N=C/c1cc(I)cc(I)c1O)c1ccc(Cl)cc1 | 31.2 (≈ 16.5 µg/mL) | 31.2 (≈ 16.5 µg/mL) | 31.2 (≈ 16.5 µg/mL) | 62.5 (≈ 32.9 µg/mL) | 31.2 (≈ 16.5 µg/mL) | 62.5 (≈ 32.9 µg/mL) | 62.5 (≈ 32.9 µg/mL) | 62.5 (≈ 32.9 µg/mL) | > 500 | > 500 | 14.8 | 
11 | O=C(N/N=C/c1cc(I)c(O)c(I)c1)c1ccc(Cl)cc1 | > 500 | > 500 | > 500 | > 500 | > 500 | > 500 | > 500 | > 500 | > 500 | > 500 | > 100 | 
12 | CC(C)(C)c1ccc(C(=O)N/N=C/c2cc(I)c(O)c(I)c2)cc1 | 125 (≈ 68.5 µg/mL) | 125 (≈ 68.5 µg/mL) | 125 (≈ 68.5 µg/mL) | 250 (≈ 137 µg/mL) | 125 (≈ 68.5 µg/mL) | 250 (≈ 137 µg/mL) | 250 (≈ 137 µg/mL) | 500 (≈ 274 µg/mL) | > 500 | > 500 | 45.9 | IC50 [22]: > 250 µM
13 | O=C(N/N=C/c1cc(I)cc(I)c1O)c1ccccc1 | 62.5 (≈ 30.8 µg/mL) | 125 (≈ 61.5 µg/mL) | 62.5 (≈ 30.8 µg/mL) | 125 (≈ 61.5 µg/mL) | 62.5 (≈ 30.8 µg/mL) | 125 (≈ 61.5 µg/mL) | 250 (≈ 123 µg/mL) | 500 (≈ 246 µg/mL) | > 500 | > 500 | > 50 | 
